In ChEMBL document CHEMBL1144361, “Identification of chemokine receptor CCR4 antagonist” (Bioorg Med Chem Lett, 2005):

molecular target: not listed separately; test: Inhibitory concentration against C-C chemokine receptor type 3; set-up: species or system Homo sapiens

| Compound | IC50 [µM] |
| --- | --- |
| CCN(CC)CCCC(C)Nc1nccc(NCc2ccc(Cl)cc2Cl)n1 (stereo not given) | 2 |

molecular target: C-X-C chemokine receptor type 3 (Homo sapiens) (UniProt P49682); test: Inhibitory concentration against CXC chemokine receptor 3

| Compound | IC50 [µM] |
| --- | --- |
| CCN(CC)CCCC(C)Nc1nccc(NCc2ccc(Cl)cc2Cl)n1 (stereo not given) | > 30 |

molecular target: C-C chemokine receptor type 2 (Homo sapiens, UniProt P41597); test: Inhibitory concentration against C-C chemokine receptor type 2
Sequence (P41597 whole entry): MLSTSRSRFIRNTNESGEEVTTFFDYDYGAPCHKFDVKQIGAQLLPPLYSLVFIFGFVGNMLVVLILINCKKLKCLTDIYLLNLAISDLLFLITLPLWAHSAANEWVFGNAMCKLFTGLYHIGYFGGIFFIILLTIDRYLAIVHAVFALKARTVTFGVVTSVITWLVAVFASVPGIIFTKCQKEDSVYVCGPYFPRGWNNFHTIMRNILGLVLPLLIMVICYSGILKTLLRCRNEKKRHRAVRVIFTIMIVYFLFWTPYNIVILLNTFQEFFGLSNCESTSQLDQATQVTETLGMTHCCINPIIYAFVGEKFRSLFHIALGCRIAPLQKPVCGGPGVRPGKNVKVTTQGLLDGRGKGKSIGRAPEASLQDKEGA

| Compound | IC50 [µM] |
| --- | --- |
| CCN(CC)CCCC(C)Nc1nccc(NCc2ccc(Cl)cc2Cl)n1 (stereo not given) | > 10 |

molecular target: T1, C-C chemokine receptor type 4 (Homo sapiens, UniProt P51679); test: Inhibitory concentration against human C-C chemokine receptor type 4; range = 3.6-6.1 uM
T1 sequence (P51679 whole entry): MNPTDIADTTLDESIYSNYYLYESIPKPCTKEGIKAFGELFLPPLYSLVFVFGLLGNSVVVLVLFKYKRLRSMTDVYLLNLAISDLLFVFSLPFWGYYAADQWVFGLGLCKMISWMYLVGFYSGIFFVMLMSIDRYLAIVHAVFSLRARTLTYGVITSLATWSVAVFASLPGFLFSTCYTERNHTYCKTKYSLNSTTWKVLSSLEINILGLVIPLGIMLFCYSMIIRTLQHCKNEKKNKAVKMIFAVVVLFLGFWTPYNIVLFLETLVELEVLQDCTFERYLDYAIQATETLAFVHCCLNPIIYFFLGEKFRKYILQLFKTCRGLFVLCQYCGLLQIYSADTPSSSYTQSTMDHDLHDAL
Procedure, shortened: (§1)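 Whole-cell SPA binding: HEK293 stably expressing human CCR4, 4×10^4 cells/well on poly-L-lysine plates, cultured overnight at 37 °C. Compounds in DMSO (1%). Nonspecific defined with 100 nM unlabeled MDC. 15 min mixing, then 24 h at rt before counting.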

| Compound | IC50 [µM] |
| --- | --- |
| CCN(CC)CCCC(C)Nc1nc(/C=C/c2ccccc2)nc2ccccc12 (stereo not given) | 6.1 |

molecular target: T1, C-C chemokine receptor type 4; test: Inhibitory concentration against human C-C chemokine receptor type 4; procedure, shortened: as §1

| Compound | IC50 [µM] |
| --- | --- |
| CCN(CC)CCCC(C)Nc1ccnc(COc2cccc(Cl)c2)n1 (stereo not given) | 25 |
| CCN(CC)CCCC(C)Nc1ccnc(COc2cccc(OC)c2)n1 (stereo not given) | > 30 |
| CCN(CC)CCCC(C)Nc1nc(CCc2ccccc2)nc2ccccc12 (stereo not given) | 2.4 |
| CCN(CC)CCCC(C)Nc1nc(COc2ccccc2)nc2ccccc12 (stereo not given) | 2 |
| CCN(CC)CCCC(C)Nc1ccnc(OCc2ccc(Cl)cc2Cl)n1 (stereo not given) | 2.8 |
| CCN(CC)CCCC(C)Nc1ccnc(COc2ccccc2)c1 (stereo not given) | > 30 |
| CC(C)CCCC(C)Nc1nccc(OCc2ccc(Cl)cc2Cl)n1 (stereo not given) | > 10 |
| CCN(CC)CCCC(C)Nc1nccc(NCc2ccc(Cl)cc2Cl)n1 (stereo not given) | 0.27 |
| CCN(CC)CCCC(C)Nc1nc(C(=O)Nc2ccccc2)nc2ccccc12 (stereo not given) | > 10 |
| CCN(CC)CCCNc1nccc(OCc2ccc(Cl)cc2Cl)n1 | 8 |
| CCN(CC)CCCC(C)Nc1nc(Cc2ccccc2)nc2ccccc12 (stereo not given) | 10 |
| CCN(CC)CCCC(C)Nc1nc(-c2ccccc2)nc2ccccc12 (stereo not given) | > 25 |
| CCN(CC)CCCC(C)Nc1nc(-c2ccc3ccccc3c2)nc2ccccc12 (stereo not given) | 2.5 |
| CCN(CC)CCCCNc1nccc(OCc2ccc(Cl)cc2Cl)n1 | 3 |
| CCN(CC)CCCC(C)Nc1ccnc(COc2cc(Cl)cc(Cl)c2)n1 (stereo not given) | 25 |
| CCN(CC)CCCC(C)Nc1ccnc(COc2ccccc2Cl)c1 (stereo not given) | 17 |
| CCN(CC)CCCC(C)Nc1ccnc(COc2ccc(Cl)cc2Cl)c1 (stereo not given) | 1.2 |
| CCN(CC)CCCC(C)Nc1ccnc(COc2ccc(Cl)c(Cl)c2)c1 (stereo not given) | 4 |
| CCN(CC)CCCC(C)Nc1ccnc(COc2ccc(Cl)cc2)c1 (stereo not given) | 20 |
| CCN(CC)CCCC(C)Nc1ccnc(COc2ccc(F)cc2)c1 (stereo not given) | 18 |
| CCN(CC)CCCC(C)Nc1ccnc(COc2ccc(OC)cc2OC)n1 (stereo not given) | > 30 |
| CN(C)CCCCCNc1nccc(OCc2ccc(Cl)cc2Cl)n1 | 2 |
| CCN(CC)CCCC(C)Nc1nc(CCCc2ccccc2)nc2ccccc12 (stereo not given) | > 10 |
| CCN(CC)CCNc1nccc(OCc2ccc(Cl)cc2Cl)n1 | 9 |
| CCN(CC)CCCC(C)Nc1nccc(OCc2ccc(Cl)cc2Cl)n1 (stereo in doubt; 10a) | 1.5 |
| CCN(CC)CCCC(C)Nc1nccc(OCc2ccc(Cl)cc2Cl)n1 (stereo in doubt; 11a) | 1.5 |
